Measured values as given in ChEMBL document CHEMBL3045148, “nematicidal carboxylic acids and aldehydes from Melia azedarach fruits” (J Agric Food Chem, 2010).
In brackets after ≈: the same amount, converted by molar mass.

Tests used:
Meloidogyne incognita [1] = experiment: Nematicidal activity against Meloidogyne incognita J2 (root-knot nematode) assessed as paralysis measured after 1 day at 28 degC; type: functional, organism-based; conditions: 24 h
Method in brief: (§1)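 Freshly hatched (24 h) M. incognita J2 were taken from infested tomato roots. Each well held 25 J2 immersed in test solution, kept in the dark at 28 °C. Ethanol stocks were diluted in water with Tween-20 (final ethanol ≤1%, Tween-20 ≤0.3% v/v); water-soluble acids were made up in water. J2 were scored motile or paralyzed by inverted microscope and corrected for water-control paralysis (Schneider-Orelli). EC50 came from log-logistic regression; two experiments, six replicates each.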

Meloidogyne incognita [2] = experiment: Nematicidal activity against Meloidogyne incognita J2 (root-knot nematode) assessed as paralysis measured after 1 hr at 28 degC; type: functional, organism-based; method in brief: as §1
Meloidogyne incognita [3] = experiment: Nematicidal activity against Meloidogyne incognita J2 (root-knot nematode) assessed as paralysis measured at 500 ug/mL by fumigant assay; type: functional
Method in brief: (§2)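 Vapour-exposure microwell test with 24 h-old J2 from infested tomato roots, kept in the dark at 28 °C. Test solution went into one well and J2 in tap water into the four adjacent wells, with one dose per plate. Paralysis in the adjacent wells (120 J2 per replicate) was scored by microscope as motile or paralyzed and corrected for water-control paralysis (Schneider-Orelli). Two experiments, six replicates.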

Meloidogyne incognita [4] = experiment: Nematicidal activity against Meloidogyne incognita J2 (root-knot nematode) assessed as paralysis measured after 1 day at 28 degC by fumigant assay; type: functional, organism-based; conditions: 24 h; method in brief: as §2

CC(=O)O [ACETIC ACID] showed an EC50 (Meloidogyne incognita [1]) of 38.3 µg/mL (≈ 638 µM) and an EC50 (Meloidogyne incognita [2]) of 64 µg/mL (≈ 1070 µM).
O=Cc1ccc(CO)o1 [AES-103] was tested, and the EC50 (Meloidogyne incognita [1]) was 45.7 µg/mL (≈ 362 µM) and the EC50 (Meloidogyne incognita [2]) was over 100 µg/mL.
Compound CCCC(=O)O [BUTYRIC ACID] has an Activity (Meloidogyne incognita [3]) of over 30 µg/mL, an EC50 (Meloidogyne incognita [1]) of 40.7 µg/mL (≈ 462 µM) and an EC50 (Meloidogyne incognita [2]) of 69.8 µg/mL (≈ 792 µM).
With CCCCCCCCCC(=O)O [DECANOIC ACID] the EC50 (Meloidogyne incognita [1]) was 248 µg/mL (≈ 1440 µM) and the EC50 (Meloidogyne incognita [2]) was 354 µg/mL (≈ 2050 µM).
For CCOP(=O)(SC(C)CC)N1CCSC1=O (stereo not given) [FOSTHIAZATE], the EC50 (Meloidogyne incognita [1]) was 0.4 µg/mL (≈ 1.41 µM) and the EC50 (Meloidogyne incognita [2]) was 3.3 µg/mL (≈ 11.6 µM).
Work on O=Cc1ccco1 [FURFURAL] yielded an EC50 (Meloidogyne incognita [4]) of 24.1 µg/mL (≈ 251 µM), an EC50 (Meloidogyne incognita [1]) of 8.5 µg/mL (≈ 88.5 µM) and an EC50 (Meloidogyne incognita [2]) of 11.4 µg/mL (≈ 119 µM).
In the case of OCc1ccco1 [FURFURYL ALCOHOL], the EC50 (Meloidogyne incognita [1]) was 41.2 µg/mL (≈ 420 µM) and the EC50 (Meloidogyne incognita [2]) was over 100 µg/mL.
With CCCCCC(=O)O [HEXANOATE] the EC50 (Meloidogyne incognita [1]) was 41.1 µg/mL (≈ 354 µM) and the EC50 (Meloidogyne incognita [2]) was 88.7 µg/mL (≈ 764 µM).
In the case of CCCCCCCCCCCCCCCC(=O)O [PALMITIC ACID], the EC50 (Meloidogyne incognita [1]) was over 500 µg/mL and the EC50 (Meloidogyne incognita [2]) was over 500 µg/mL.
